# Legend:
# Mus musculus [1] = species on record: Mus musculus; assay: Degree of leukopenia produced by compound is assessed form Percent change in white cells on days 5; type: functional
# Procedure, shortened: (§1)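 BDG₁ male mice received a single ip dose on day 0. The dose series topped out at the LD₅₀ level, or at twice the optimal dose for some agents. Total white blood cell count was taken on days 3, 5 and 7 and expressed as % change from untreated controls. Significance was set at p ≤ 0.05 or p ≤ 0.01.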
# Mus musculus [2] = species on record: Mus musculus; assay: Half-wave potential produced by the compound at their optimal dose; type: functional; set-up: unit not given here
# Mus musculus [3] = assay: Effect of compound on total white blood cell count in BDG1 male mice, after intraperitoneal administration at a dose of 25.6 mg/kg on day 5; type: functional
# Procedure, shortened: (§2)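 Single ip dose given on day 0 to BDG1 male mice over a descending dose series. Total white blood cell count is expressed as % change from untreated control on days 3, 5 and 7. Significance is flagged at p ≤ 0.05 and p ≤ 0.01.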
# Mus musculus [4] = assay: Effect of compound on total white blood cell count in BDG1 male mice, after intraperitoneal administration at a dose of 25.6 mg/kg on day 7; type: functional; procedure, shortened: as §2
# Mus musculus [5] = assay: Effect of compound on total white blood cell count in BDG1 male mice, after intraperitoneal administration at a dose of 25.6 mg/kg on day 3; type: functional; procedure, shortened: as §2
# Mus musculus [6] = assay: Effect of compound on total white blood cell count in BDG1 male mice, after intraperitoneal administration at a dose of 51.2 mg/kg on day 3 (highest dose was twice the optimal dose); type: functional
# Procedure, shortened: (§3)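 Single ip dose given on day 0 to BDG₁ male mice. Total white blood cell count measured on days 3, 5 and 7, expressed as % change from control. Highest dose was at the LD₅₀, or at twice the optimal dose where so footnoted. Significance reported at p ≤ 0.05 and p ≤ 0.01. D marks death of one or more mice.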
# Mus musculus [7] = assay: Effect of compound on total white blood cell count in BDG1 male mice, after intraperitoneal administration at a dose of 51.2 mg/kg on day 5 (highest dose was twice the optimal dose); type: functional; procedure, shortened: as §3
# Mus musculus [8] = assay: Minimum effective dose that show activity against P-388 murine leukemia cells in CDF1 female mice, after intraperitoneal administration (optimal dose is 25.6 mg/kg); type: functional; settings: P388, ip, read-out: MED
# Procedure, shortened: (§4)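 10⁶ P-388 ascites cells implanted ip in CDF₁ female mice. Six mice per dose, 10 saline-injected controls, and a concurrent mitomycin C reference group. %T/C = median survival time of treated/control × 100. MED is the lowest dose giving %T/C > 125. Therapeutic ratio = optimal dose/MED.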
# Mus musculus [9] = assay: Number of tumored survivors, 45 days after administration of compound at a dose of 16 mg/kg/day in mice; type: functional
# Mus musculus [10] = assay: Activity of compound dose of 16 mg/kg/day against Murine B-16 Melanocarcinoma in mice; type: functional
# Mus musculus [11] = assay: Activity of compound dose of 4 mg/kg/day against Murine B-16 Melanocarcinoma in mice; type: functional
# Mus musculus [12] = assay: Activity of compound dose of 8 mg/kg/day against Murine B-16 Melanocarcinoma in mice; type: functional
# Mus musculus [13] = assay: Antitumor activity against P-388 murine leukemia cells in CDF1 female mice after intraperitoneal administration at the specified optimal dose of 25.6 mg/kg; type: functional
# Mus musculus [14] = assay: Activity of compound dose of 0.5 mg/kg/day against Murine B-16 Melanocarcinoma in mice; type: functional
# Mus musculus [15] = assay: Activity of compound dose of 1 mg/kg/day against Murine B-16 Melanocarcinoma in mice; type: functional
# Mus musculus [16] = assay: Number of cured survivors, 45 days after administration of compound at a dose of 16 mg/kg/day in mice; type: functional
# Mus musculus [17] = assay: Number of cured survivors, 45 days after administration of compound at a dose of 4 mg/kg/day in mice; type: functional
# Mus musculus [18] = assay: Activity of compound dose of 2 mg/kg/day against Murine B-16 Melanocarcinoma in mice; type: functional
# [19] = Therapeutic ratio is expressed as ratio of optimal dose and minimum effective dose; type: ADME; settings: mouse; read-out: TR; procedure, shortened: as §4
# Mus musculus [20] = assay: Effect of compound on total white blood cell count in BDG1 male mice, after intraperitoneal administration at a dose of 12.8 mg/kg on day 7; type: functional; procedure, shortened: as §2
# Mus musculus [21] = assay: Effect of compound on total white blood cell count in BDG1 male mice, after intraperitoneal administration at a dose of 12.8 mg/kg on day 3; type: functional; procedure, shortened: as §1
# Mus musculus [22] = assay: Effect of compound on total white blood cell count in BDG1 male mice, after intraperitoneal administration at a dose of 12.8 mg/kg on day 5; type: functional; procedure, shortened: as §1
# Mus musculus [23] = assay: Effect of compound on total white blood cell count in BDG1 male mice, after intraperitoneal administration at a dose of 25.6 mg/kg on day 3 (highest dose was twice the optimal dose); type: functional
# Mus musculus [24] = assay: Effect of compound on total white blood cell count in BDG1 male mice, after intraperitoneal administration at a dose of 25.6 mg/kg on day 5 (highest dose was twice the optimal dose); type: functional
# Mus musculus [25] = assay: Effect of compound on total white blood cell count in BDG1 male mice, after intraperitoneal administration at a dose of 25.6 mg/kg on day 7 (highest dose was twice the optimal dose); type: functional
# Mus musculus [26] = assay: Minimum effective dose that show activity against P-388 murine leukemia cells in CDF1 female mice, after intraperitoneal administration (optimal dose is 12.8 mg/kg); type: functional; settings: P388, ip, read-out: MED; procedure, shortened: as §4
# Mus musculus [27] = assay: Antitumor activity against P-388 murine leukemia cells in CDF1 female mice after intraperitoneal administration at the specified optimal dose of 12.8 mg/kg; type: functional
# Mus musculus [28] = assay: Effect of compound on total white blood cell count in BDG1 male mice, after intraperitoneal administration at a dose of 2.24 mg/kg on day 3; type: functional; procedure, shortened: as §2
# Mus musculus [29] = assay: Effect of compound on total white blood cell count in BDG1 male mice, after intraperitoneal administration at a dose of 2.24 mg/kg on day 7; type: functional; procedure, shortened: as §2
# Mus musculus [30] = assay: Effect of compound on total white blood cell count in BDG1 male mice, after intraperitoneal administration at a dose of 2.24 mg/kg on day 5; type: functional; procedure, shortened: as §2
# Mus musculus [31] = assay: Effect of compound on total white blood cell count in BDG1 male mice, after intraperitoneal administration at a dose of 5.3 mg/kg on day 3; type: functional; procedure, shortened: as §3
# Mus musculus [32] = assay: Effect of compound on total white blood cell count in BDG1 male mice, after intraperitoneal administration at a dose of 5.3 mg/kg on day 5; type: functional; procedure, shortened: as §3
# Mus musculus [33] = assay: Effect of compound on total white blood cell count in BDG1 male mice, after intraperitoneal administration at a dose of 3.98 mg/kg on day 5; type: functional; procedure, shortened: as §2
# Mus musculus [34] = assay: Effect of compound on total white blood cell count in BDG1 male mice, after intraperitoneal administration at a dose of 3.98 mg/kg on day 7; type: functional; procedure, shortened: as §2
# Mus musculus [35] = assay: Effect of compound on total white blood cell count in BDG1 male mice, after intraperitoneal administration at a dose of 3.98 mg/kg on day 3; type: functional; procedure, shortened: as §2
# Mus musculus [36] = assay: Effect of compound on total white blood cell count in BDG1 male mice, after intraperitoneal administration at a dose of 2.98 mg/kg on day 3; type: functional; procedure, shortened: as §2
# Mus musculus [37] = assay: Effect of compound on total white blood cell count in BDG1 male mice, after intraperitoneal administration at a dose of 2.98 mg/kg on day 5; type: functional; procedure, shortened: as §2
# Mus musculus [38] = assay: Effect of compound on total white blood cell count in BDG1 male mice, after intraperitoneal administration at a dose of 2.98 mg/kg on day 7; type: functional; procedure, shortened: as §2
# Mus musculus [39] = assay: Effect of compound on total white blood cell count in BDG1 male mice, after intraperitoneal administration at a dose of 5.3 mg/kg on day 7; type: functional; procedure, shortened: as §3
# Mus musculus [40] = assay: Minimum effective dose that show activity against P-388 murine leukemia cells in CDF1 female mice, after intraperitoneal administration (optimal dose is 3.2 mg/kg); type: functional; settings: P388, ip, read-out: MED; procedure, shortened: as §4
# Mus musculus [41] = assay: Antitumor activity against P-388 murine leukemia cells in CDF1 female mice after intraperitoneal administration at the specified optimal dose of 3.2 mg/kg; type: functional
structure (smiles),measurement,setting,value
C=C(C)CNC1=C(C)C(=O)C2=C(C1=O)[C@H](COC(N)=O)C1(OC)[C@@H]3N[C@@H]3CN21 (stereo partly drawn),Change,Mus musculus [1],-59%
same,E1/2,Mus musculus [2],-0.41
same,Change,Mus musculus [3],-68%
same,Change,Mus musculus [4],-34%
same,Change,Mus musculus [5],-60%
same,Change,Mus musculus [6],-60%
same,Change,Mus musculus [7],-25%
same,minimal effective dose,Mus musculus [8],1.6 mg/kg
same,Survivors,Mus musculus [9],1
same,T/C,Mus musculus [10],226%
same,T/C,Mus musculus [11],160%
same,T/C,Mus musculus [12],186%
same,T/C,Mus musculus [13],245%
same,T/C,Mus musculus [14],122%
same,T/C,Mus musculus [15],131%
same,Survivors,Mus musculus [16],3
same,Survivors,Mus musculus [17],1
same,T/C,Mus musculus [18],146%
same,selectivity ratio,[19],16
COC12[C@@H]3N[C@@H]3CN1C1=C(C(=O)C(NCc3cccs3)=C(C)C1=O)[C@@H]2COC(N)=O (stereo partly drawn),Change,Mus musculus [20],-2%
same,Change,Mus musculus [21],-26%
same,Change,Mus musculus [22],-5%
same,Change,Mus musculus [23],-32%
same,Change,Mus musculus [24],-33%
same,Change,Mus musculus [25],-11%
same,minimal effective dose,Mus musculus [26],3.2 mg/kg
same,T/C,Mus musculus [27],167%
same,selectivity ratio,[19],4
COC12[C@@H](COC(N)=O)C3=C(C(=O)C(C)=C(N4CC4)C3=O)N1C[C@@H]1[C@H]2N1C (stereo partly drawn),Change,Mus musculus [28],1%
same,Change,Mus musculus [29],39%
same,Change,Mus musculus [30],11%
same,Change,Mus musculus [31],-15%
same,Change,Mus musculus [32],-20%
same,Change,Mus musculus [33],-17%
same,Change,Mus musculus [34],7%
same,Change,Mus musculus [35],-12.3%
same,Change,Mus musculus [36],5%
same,Change,Mus musculus [37],25%
same,Change,Mus musculus [38],31%
same,Change,Mus musculus [39],-13%
same,minimal effective dose,Mus musculus [40],0.2 mg/kg
same,T/C,Mus musculus [41],248%
same,selectivity ratio,[19],16

# From ChEMBL document CHEMBL1121685, “Development of new mitomycin C and porfiromycin analogues” (J Med Chem, 1981)
